STAT1 blocker = STAT1 signaling inhibition. NIH 3T3 STAT1-luciferase reporter, IFN-gamma, luminescence. inhibition, % at 5.5 µM. hit rate 0.35% among 200,000;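 active means inhibition above a set limit, the mean inhibition across all tested compounds plus 3 SD, cut at about 34% in these data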
STAT3 activator = increases IL-6 driven STAT3 reporter signal; U3A cells, IL-6 STAT3-luciferase reporter, luminescence; 100% = signal with IL-6 EC80 alone; hit rate 0.91% among 190,000; activation (% of control), % at 5.6 µM;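 active means activation above the screen-wide mean of compound activation plus 3 SD, cut at about 130% in these data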
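Material: STAT3-luciferase reporter U3A cells; Probe or stimulus: IL-6 (33 ng/mL); Incubation: compound pre-incubation 1 h before IL-6, then 6 h stimulation at 37 °C; Technique: luminescence from STAT3-driven luciferase reporter; Evaluation: % activation versus median of IL-6-stimulated wells; Controls: IL-6-only high control.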
STAT1 act = STAT1 signaling activation | NIH 3T3 STAT1-luciferase reporter, IFN-gamma, luminescence; 100% = IFN-gamma alone, no compound | activation (% of control), % at 5.5 µM | hit rate 2.6% among 200,000 | AID 932;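 active means activation above the screen-wide mean activation plus 3 SD, cut at about 130% in these data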
NF-kB neuron act = raises NF-kB expression in human neuronal cells; NF-kB reporter expression; stronger effect = higher value; fold change at 12.5 µM; hit rate 1.6% among 190,000; in the data active means fold change above about 3.3
STAT3 blocker = inhibitors of IL-6 induced STAT3 signaling. U3A cells, IL-6 STAT3-luciferase reporter, luminescence; host cell line lacks STAT1. inhibition, % at 5.5 µM. hit rate 0.89% among 190,000;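 active means inhibition above the mean inhibition across all screened compounds plus 3 SD, cut at about 44% in these data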
APP 5'UTR act = activates APP 5'UTR luciferase reporter; SH-SY5Y APP 5'UTR luciferase reporter, luminescence; zero percent = DMSO vehicle wells; activation, % at 2 µM; hit rate 1% among 190,000; AID 1276;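 active means activation above a set limit, based on mean plus 3 SD of controls, cut at about 140% in these data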
Each line names hits and unclear results; the compound was inactive in the other large screens. Compounds with a hit are over-represented: about 5.1% of the library has one in this group of screens.

Cc1ccc(Nc2cc(-n3nc(C)cc3C)ncn2)c(C)c1	none
O=c1c2c3c(sc2ncn1/N=C/c1ccncc1)CCCC3	none
O=c1[nH]c(S)nc2sc3c(c12)CCCC3	none
O=C(COC(=O)c1cc(S(=O)(=O)N2CCCCC2)ccc1N1CCOCC1)NCCc1ccc(F)cc1	none
Cc1ccc2nc(Nc3nc(CSc4nnc(C)s4)cc(=O)[nH]3)nc(C)c2c1	STAT1 act 135
COC(=O)c1[nH]c(=O)c2ccccc2c1O	none
CCSc1nnc(-c2ccc(OC)cc2)o1	none
CCOC(=O)c1sc(-c2ccc(F)cc2)cc1N	none
CCOc1ccc(Br)cc1CNCCN1CCOCC1	none
COc1ccccc1OCCC(=O)OCC(=O)c1c(N)n(C)c(=O)n(C)c1=O	none
NC(=S)Nc1nc2ccccc2s1	STAT3 activator 155, STAT1 act 134
O=c1[nH]c(CN2CCc3ccccc3C2)nc2ccccc12	none
Cc1ccc(NC(=O)N2C(=O)C3(OCCO3)c3ccccc32)cc1	STAT1 act 138.1
O=C(Nc1ccc(Br)c(Cl)c1)c1ccco1	STAT1 act 135.4
COCC(=O)N(Cc1cc2ccc(C)c(C)c2n2nnnc12)C1CCCC1	none
C#CCSc1nnc(-c2ccc(OC)cc2)o1	STAT1 act 134.2
COc1ccnc(N=CNOCc2cccc(C(F)(F)F)c2)c1C#N	none
O=C1/C(=C/c2ccccn2)COc2ccccc21	none
COc1ccccc1NC(=O)c1ccc(-c2ccccc2[N+](=O)[O-])o1	STAT1 act 150
COc1ccc(N=c2scc(-c3ccc(S(=O)(=O)N4CCOCC4)cc3)n2CCCO)cc1	STAT3 blocker 43.6
CCOc1ccc(C(=O)N/N=C/c2ccccc2[N+](=O)[O-])cc1	STAT1 act 134, APP 5'UTR act 140
Cc1nc2sc(-c3ccccc3)cc2c(=O)n1-n1cccc1	STAT1 act 145.0, APP 5'UTR act 142.3
Cc1ccc2nc(-c3ccc(NC(=O)C(C)N4C(=O)c5ccccc5C4=O)cc3)sc2c1 (stereo unspecified)	STAT1 act 141
COc1ccc(Nc2nc(N)nc(CSC(=S)N3CCOCC3)n2)cc1	STAT1 act 142.5
CCOC(=O)c1nn(-c2ccc(F)cc2)cc1O	none
COc1ccc(/C=C/C(=O)NC2=NCCS2)cc1OC	STAT1 act 132.1
O=C(CCSc1ccccc1)N1CCCC1	STAT1 act 134.3
Cc1ccc(N=Nc2c(C)[nH]n(C(N)=S)c2=O)cc1C	NF-kB neuron act 4.77
CCOc1ccc(C(=O)/C=C/Nc2ccc(S(=O)(=O)N=C(N)N)cc2)cc1	STAT1 act 130.8
CC(C)c1nnc(NC(=O)c2cccc(NC(=O)C(F)(F)F)c2)s1	STAT1 act 138.3
Cc1ccc(C2=N/C(=C\N3CCCCC3)C(=O)O2)cc1	STAT1 act 141.6
O=C(Nc1cccc(Cl)c1)Nc1nc(-c2ccc(Cl)cc2)cs1	none
O=[N+]([O-])c1ccc2nc(-c3ccccc3[N+](=O)[O-])[nH]c2c1	none
CNC(=O)c1sc(-c2ccccc2)nc1C	none
COc1ccc(-c2csc(NC(=O)C3COc4ccccc4O3)n2)cc1OC (stereo unspecified)	none (no result: STAT3 activator, STAT3 blocker)
Cc1cccc(-c2noc(-c3ccc(Cl)cc3[N+](=O)[O-])n2)c1	NF-kB neuron act 5.3, APP 5'UTR act 178
O=C1C(C=NCCN2CCOCC2)=C(O)c2ccccc21	STAT1 act 133
Cc1ccc(/C=N/NC(=O)c2ccccn2)o1	STAT1 act 130
c1ccc(-n2ncc3c(NCC4CCCO4)ncnc32)cc1 (stereo unspecified)	STAT1 act 129
CCCc1ccc(-c2ccc(C(=O)O)cc2)nc1	STAT1 act 131.3
C(=N\n1cnnc1)/c1nc2ccccc2[nH]1	none
Cc1ccc(S(=O)(=O)/N=C2/C=C(Sc3ncn[nH]3)C(=O)c3ccccc32)c(C)c1	STAT3 activator 142
Cc1ccc(-n2nc(C)c3c2OC(N)=C(C#N)C3c2ccc(C)o2)cc1 (stereo unspecified)	none
c1cn2cc(-c3ccc4c(c3)OCO4)nc2s1	STAT1 act 141, NF-kB neuron act 6.1, APP 5'UTR act 149
CSc1ccc(/C=C/C(=O)c2ccc(O)cc2)cc1	NF-kB neuron act 3.4
O=C(Nc1ccc(S(=O)(=O)N2CCCCC2)cc1)c1ccc(CN2CCc3ccccc3C2)cc1	STAT3 blocker 87
COc1ccc(C(=O)c2cc3cccc(OC)c3o2)cc1	STAT1 act 150.5, NF-kB neuron act 4.18
Cc1ccc2[nH]c(SCC(=O)N3CCOCC3)nc2c1C	none
CCCOc1ccc(S(=O)(=O)NNC(=O)c2cc3ccccc3o2)cc1	none
CCC(=O)Nc1nc2cc(OC)ccc2s1	STAT1 act 140, NF-kB neuron act 3.6
O=S(=O)(c1ccccc1)N1CCN(c2cc(-c3ccccc3)nc3ncnn23)CC1	none
CCOC(=O)Cc1nc(-c2cccc(C(F)(F)F)c2)no1	none
O=C(CNC(=O)c1ccccc1Cl)OCC(=O)N1CCc2ccccc21	STAT1 act 133.6
COc1ccccc1C/C(N)=N/OC(=O)c1cccs1	none
O=C(NCCCl)C1Cc2c(ccc3ccccc23)O1 (stereo unspecified)	none
Cc1ccc(C)c(NC(=S)c2ccc3ccccc3n2)c1	STAT3 activator 154, STAT1 act 129
Cc1ccc2nc(NC(=O)C(NS(=O)(=O)c3cccc4nsnc34)C(C)C)sc2c1 (stereo unspecified)	none
CCCCCc1nc2sc3c(c2c(=O)n1NC(=O)c1ccc([N+](=O)[O-])cc1)CC(C)(C)OC3	none
Cc1cccc(C2=N/C(=C\c3cccs3)C(=O)O2)c1	none (no result: NF-kB neuron act)
COc1ccc(C(=O)NCc2ccc(-c3nc4ccccc4s3)cc2)cc1	none
O=C(CCc1nnc(-c2ccc3c(c2)OCO3)o1)N1CCC(c2ccc(F)cc2)C1 (stereo unspecified)	STAT1 act 134
CCCCOC(=O)Nc1cccc(C(=O)OCC)c1	none
O=C(CSc1ncn(-c2ccccc2)n1)c1cccs1	STAT1 act 129, NF-kB neuron act 3.5
COc1ccc(-c2cn3ccccc3n2)cc1OC	STAT3 activator 173, STAT1 act 130
NC(=O)c1ccccc1N/C=C/C(=O)c1ccco1	STAT1 act 133.5
Cc1ccc(-n2ncc(Cl)c2C(=O)NC2CC2)cc1	STAT1 act 141.0
Cc1ccc(S(=O)(=O)NC(N)=NCCc2ccc(Cl)cc2)cc1C	none
Cc1ccccc1-c1nc(-c2ccccn2)no1	STAT1 blocker 76.8, STAT3 blocker 98.8
COCC(=O)n1nc(-c2ccccc2)nc1NCc1ccccc1	STAT1 act 137.1
O=C(c1cc2c(=O)n3ccccc3nc2s1)N1CCOCC1	STAT1 act 131.2
NC(=O)c1ccc(NC(=O)COC(=O)CCc2ccc(S(=O)(=O)N3CCCCC3)cc2)cc1	none
COc1ccc(-c2[nH]ncc2CN2C[C@@H]3CCC[C@H]2C3)c(F)c1	none
CCOC(=O)C1=C(O)C(=O)N(CCCn2ccnc2)C1c1ccc(OC)cc1 (stereo unspecified)	none
CC1Cc2cc(/C(O)=C3/C(=O)C(=O)N(CCCn4ccnc4)C3c3ccncc3)ccc2O1 (stereo unspecified)	none
c1ccc(Cc2nnc(-c3ccccc3)o2)cc1	STAT1 act 130

Source: PubChem (several laboratories)
